# Results gathered from unrelated publications.
# Protocols differ between the studies behind these lines.
# Target: Homeodomain-interacting protein kinase 1 (HIPK1, Homo sapiens, UniProt Q86Z02)
Structure (SMILES),observed,method,tested at,remaining binding
C[C@H](NC(=O)c1cnc2n1[C@](C)(Cc1ccc(C#N)cc1)C(=O)N2c1cc(Cl)c(F)c(Cl)c1)C(=O)NC1(c2ccccn2)CC1,cell-free assay,competition with immobilised ligand,1 µM,97%
O=C(NCCCN1CCOCC1)c1ccc(Nc2ncc(Cl)c(-c3ccc(Cl)s3)n2)cc1,binding,competition with immobilised ligand,1 µM,8.7%
CNC(=O)[C@@H]1CC[C@@H](n2c(-c3ccc4cnccc4c3)nc3ccc(C(=O)NCc4cccc(C(N)=O)c4)cc32)C1,binding,competition with immobilised ligand,1 µM,85%
O=C(O)c1cc(-c2ccc(C3CCNCC3)cc2)c2ccc(-c3ccc(C(F)(F)F)cc3)cc2c1,cell-free assay,competition with immobilised ligand,1 µM,97%
O=C(Nc1c[nH]nc1C(=O)NC1CCNCC1)c1cc(F)cc(F)c1,binding,competition with immobilised ligand,1 µM,33%
CN(CCCC(F)(F)F)c1nccc(-c2cnn3ncccc23)n1,binding,,1 µM,70%
CC(=O)C1=C(C)N(c2cccc(C(F)(F)F)c2)C(=O)N[C@@H]1c1ccc(C#N)nc1,cell-free assay,competition with immobilised ligand,1 µM,72.6%
CN(C)c1ncc(F)c(-c2cnn3ncccc23)n1,binding,,1 µM,75%
C[C@@H](c1ccc(-n2cnc3c(N)ncnc32)cc1)N1CCc2nn(C)c(Cc3ccccc3)c2C1=O,binding,competition with immobilised ligand,0.1 µM,91%
N[C@@H]1CCN(c2nccc(-c3cnn4ncccc34)n2)C1,binding,,1 µM,43%
COc1cnc(Nc2cccc(S(N)(=O)=O)c2)nc1N1CCN(c2ccccc2)CC1,binding,competition with immobilised ligand,1 µM,98%
O=C(c1ccc(Nc2nccc(-c3cc4ccccc4s3)n2)cc1)N1CCC(N2CCCC2)CC1,binding,competition with immobilised ligand,1 µM,13%
C[C@H]1CCN(c2nccc(-c3cnn4ncccc34)n2)C1,binding,,1 µM,40%
Cc1cnc(Nc2ccc(C(=O)N3CCC(N4CCCC4)CC3)cc2)nc1-c1cc2ccccc2s1,binding,competition with immobilised ligand,1 µM,2.2%
CS(=O)(=O)NCC[C@H](NC(=O)c1cncc2c1cnn2-c1ccc(F)cc1)c1ccnc(S(C)(=O)=O)c1,cell-free assay,competition with immobilised ligand,1 µM,100%
CCN1CCN(Cc2ccc(C(=O)Nc3ccc(C)c(Oc4ccc5c(c4)CC(=O)N5)c3)cc2C(F)(F)F)CC1,binding,competition with immobilised ligand,1 µM,83%
c1cnn2ncc(-c3ccnc(N4CCC45COC5)n3)c2c1,binding,,1 µM,29%
Cc1cc(-n2nc(Cc3cc(F)cc(C(F)(F)F)c3)nc2C)ccc1C(N)=O,cell-free assay,competition with immobilised ligand,1 µM,92%
CN(C)c1nccc(-c2cnc3ncccn23)n1,binding,,1 µM,44%
COc1cc(-c2cn(C3CCc4ccccc4N(CC(F)(F)F)C3=O)nn2)ccc1-n1ccc(C)n1 (stereo not drawn),cell-free assay,competition with immobilised ligand,1 µM,96%
Nc1ncc2c(n1)-c1c([nH]c3ccc(C#CC4CC4)cc13)CCCC2,binding,competition with immobilised ligand,1 µM,87%
